Assay outcomes as filed in PubChem BioAssay.
Rad51 HR inh = human RAD51 strand exchange inhibitors, primary screen, biochemical, fluorescence. DNA repair protein RAD51 homolog 1 (Homo sapiens), Q06609. hRad51 DNA strand exchange, fluorescence dequenching. inhibition, % at 10 µM. 200,000 compounds, 0.085% hits. AID 1385, 2008;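 active means inhibition above 40% at the single screening dose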
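Assay system: Human Rad51 nucleoprotein filaments preassembled on unlabelled ssDNA | Reagent: Donor/quencher-labelled 47-bp dsDNA substrate | Doses: One concentration, 10 µM final | Times: 37 °C 15-min filament assembly, 30-min compound preincubation, 15-min exchange | Technique: Fluorescein emission 520 nm, excitation 485 nm | Benchmarks: Plate control and blank wells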
KCC2 mod = KCC2 cotransporter modulators, thallium flux, primary screen, cell-based, HEK293 KCC2, FluoZin-2 fluorescence, MLSMR | 190,000 compounds, 2.2% hits | B-score of Tl+ flux slope (higher = more flux/activation; lower = inhibition) at 10 µM | KCC2 cells, thallium flux FluoZin-2 fluorescence | AID 1456, 2008 | Solute carrier family 12 member 5 (Homo sapiens), Q9H2X9;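 active means thallium flux slope and its plate-corrected score both differing from the plate sample mean at a set confidence after two filtering rounds, in either direction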;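 further: slope of fluorescence scaled to starting intensity during 10 to 20 s after thallium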
Target sequence (Q9H2X9 whole entry, looked up): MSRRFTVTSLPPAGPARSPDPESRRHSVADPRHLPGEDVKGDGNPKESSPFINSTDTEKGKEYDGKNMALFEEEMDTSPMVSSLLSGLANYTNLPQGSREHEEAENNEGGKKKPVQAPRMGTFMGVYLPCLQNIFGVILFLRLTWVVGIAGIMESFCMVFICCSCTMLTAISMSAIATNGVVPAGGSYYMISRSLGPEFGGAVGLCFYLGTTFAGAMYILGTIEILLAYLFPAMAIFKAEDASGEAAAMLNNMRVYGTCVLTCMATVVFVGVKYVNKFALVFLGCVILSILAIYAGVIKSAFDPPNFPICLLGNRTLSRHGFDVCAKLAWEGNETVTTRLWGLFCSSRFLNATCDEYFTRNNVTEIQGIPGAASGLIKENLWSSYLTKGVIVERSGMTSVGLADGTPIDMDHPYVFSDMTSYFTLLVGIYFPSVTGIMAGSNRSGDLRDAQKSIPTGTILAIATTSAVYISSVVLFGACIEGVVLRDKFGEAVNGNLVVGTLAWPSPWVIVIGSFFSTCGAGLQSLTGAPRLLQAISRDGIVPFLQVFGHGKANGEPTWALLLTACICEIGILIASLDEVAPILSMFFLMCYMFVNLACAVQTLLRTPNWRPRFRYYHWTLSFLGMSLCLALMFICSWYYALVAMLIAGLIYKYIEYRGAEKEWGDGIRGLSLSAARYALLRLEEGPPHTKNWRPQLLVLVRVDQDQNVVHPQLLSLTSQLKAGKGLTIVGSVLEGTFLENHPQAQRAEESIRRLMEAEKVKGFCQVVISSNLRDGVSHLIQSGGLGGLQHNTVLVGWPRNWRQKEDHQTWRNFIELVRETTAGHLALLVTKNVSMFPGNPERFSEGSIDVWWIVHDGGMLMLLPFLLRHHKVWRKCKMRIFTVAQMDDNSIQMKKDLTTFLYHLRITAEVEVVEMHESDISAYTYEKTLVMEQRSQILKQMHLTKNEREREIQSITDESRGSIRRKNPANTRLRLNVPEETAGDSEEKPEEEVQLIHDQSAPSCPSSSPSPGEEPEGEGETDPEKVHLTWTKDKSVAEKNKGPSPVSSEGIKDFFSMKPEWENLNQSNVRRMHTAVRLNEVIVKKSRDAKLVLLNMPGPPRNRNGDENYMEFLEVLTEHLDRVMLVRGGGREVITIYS
PKD1 inh = inhibitors of human PKD1 kinase, biochemical, fluorescence polarization; Serine/threonine-protein kinase D1 (Homo sapiens), Q15139; PKD1 kinase fluorescence polarization assay; inhibition, % (no concentration beside the values); 200,000 compounds, 0.056% hits; in the data active means inhibition above about 50%
ROMK primary = ROMK potassium channel modulators, primary screen, cell-based, thallium flux, MLSMR library; Tet-inducible ROMK, thallium flux fluorescence; actives lie on both sides; B-score at 10 µM; 130,000 compounds, 2% hits; AID 1918, 2009;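 active means signal ratio slope over the read window, or its plate-corrected B-score, at least 3 SD from the plate mean, either direction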;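 further: B-score of the F/F0 ratio slope over 7 to 12 s after thallium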
ROMK retest = ROMK channel modulator hit retest, confirmation, cell-based, thallium flux, duplicate, resupplied hits; shares compounds with ROMK primary; fluorescence ratio; active compounds read low; normalized thallium flux (F/F0 slope) at 10 µM; 3,000 compounds, 54% hits; AID 1917, 2009;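 active means Flux at 10 µM at least 3 SD below or above vehicle control mean in one or both replicates; inconclusive means no clear call, values can overlap the other calls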
Hits are given with their value. Hits are enriched below; roughly 3% of the tested compounds scored in any of these assays.

How did O=C(Nc1nccs1)NC(C(F)(F)F)C(F)(F)F do in these assays?
Rad51 HR inh: inactive; KCC2 mod: inactive; PKD1 inh: inactive; ROMK primary: inactive

What do the screens show for `Cc1cccc2cc(CN(Cc3nnnn3Cc3ccco3)C3CCCC3)c3nnnn3c12`?
Rad51 HR inh: inactive; KCC2 mod: inactive; PKD1 inh: inactive

Results for Clc1ccc(-c2nnc(CSc3nnc(-c4cccs4)n3Cc3ccccc3)o2)cc1 ?
KCC2 mod: inactive; PKD1 inh: inactive; ROMK primary: inactive; ROMK retest: inactive

How did O=C1CC(c2ccc(Cl)c(Cl)c2)CC(O)=C1C=NCCN1CCNCC1 (stereo not given) do in these assays?
Rad51 HR inh: inactive; KCC2 mod: inactive; PKD1 inh: inactive; ROMK retest: 0.057

What do the screens show for `CC1(CC(=O)N/N=C/c2cc([N+](=O)[O-])c(O)cc2O)OCCO1`?
Rad51 HR inh: inactive; KCC2 mod: inactive; PKD1 inh: inactive; ROMK primary: inactive; ROMK retest: inactive

Results for CS(=O)(=O)n1nc(OC(=O)c2cc(Br)ccc2Cl)cc1N ?
Rad51 HR inh: inactive; KCC2 mod: inactive; PKD1 inh: inactive; ROMK primary: -3; ROMK retest: 0.054

Results for O=C(/C=C/c1ccccc1[N+](=O)[O-])c1ccccc1Br ?
Rad51 HR inh: inactive; KCC2 mod: inactive; PKD1 inh: inactive; ROMK primary: -6.1; ROMK retest: 0.049

How did c1ccc(-c2nc(N3CCCCCC3)c3ccccc3n2)nc1 do in these assays?
Rad51 HR inh: inactive; KCC2 mod: inactive; PKD1 inh: inactive; ROMK primary: -2.7; ROMK retest: 0.059

Results for Cc1noc(C(=O)NCc2cccnc2)c1Cl ?
Rad51 HR inh: inactive; KCC2 mod: inactive; PKD1 inh: inactive

Results for O=C(NCCc1ccccc1)C1CCCN(S(=O)(=O)c2cnc[nH]2)C1 (stereo not given) ?
Rad51 HR inh: inactive; PKD1 inh: inactive

What do the screens show for `CCOc1ccc(-n2c(O)c(/C=N/NC(=O)C3COc4ccccc4O3)c3ccccc3c2=O)cc1` (stereo not given)?
Rad51 HR inh: inactive; KCC2 mod: inactive; PKD1 inh: inactive

What do the screens show for `CC(C)CCOC(=O)C[N+](C)(C)CCOC1CC2CCC1(C)C2(C)C` (stereo not given)?
Rad51 HR inh: inactive; KCC2 mod: inactive; PKD1 inh: inactive; ROMK primary: -4.1; ROMK retest: 0.052

What do the screens show for `CC1=NN(c2cccc(C(=O)O)c2)C(=O)/C1=C\C=C/c1ccccc1`?
Rad51 HR inh: inactive; KCC2 mod: inactive; PKD1 inh: inactive; ROMK primary: -8.3; ROMK retest: 0.047

What do the screens show for `CCN1CCN(c2nc3c(c(=O)[nH]c(=O)n3C)n2CCSc2nc3ccccc3s2)CC1`?
Rad51 HR inh: inactive; KCC2 mod: inactive; PKD1 inh: inactive

Results for CC(C)(C)c1ccc(N2C(=N)SCC2=O)cc1 ?
Rad51 HR inh: inactive; KCC2 mod: inactive; ROMK primary: -9.3; ROMK retest: 0.041

How did Cc1cc(C)c2nc(N3CCCC(C(=O)NCCCN4CCOCC4)C3)sc2c1 (stereo not given) do in these assays?
Rad51 HR inh: inactive; KCC2 mod: inactive; PKD1 inh: inactive; ROMK primary: inactive

Results for c1ccc(-n2cnc3cc(NCc4ccco4)ccc32)cc1 ?
Rad51 HR inh: inactive; KCC2 mod: inactive; PKD1 inh: inactive; ROMK primary: 3.3; ROMK retest: inconclusive

Results for CC(=O)Oc1ccccc1C1OC(=O)c2ccccc2N1C(C)=O (stereo not given) ?
Rad51 HR inh: inactive; PKD1 inh: inactive; ROMK primary: inactive; ROMK retest: inactive

What do the screens show for `CCSc1nc2c(c(=O)[nH]c(=O)n2C)n1C`?
Rad51 HR inh: inactive; KCC2 mod: inactive; PKD1 inh: inactive; ROMK primary: inactive

What do the screens show for `CCOc1ccc2nc(NCCCNC(=O)c3cc(OC)c(OC)c(OC)c3)c(C#N)cc2c1`?
Rad51 HR inh: inactive; ROMK retest: inactive

What do the screens show for `COc1ccc(-c2n[nH]c(=S)n2-c2cc(OC)ccc2OC)cc1`?
Rad51 HR inh: inactive

What do the screens show for `O=C(NC(Nc1nc2ccc([N+](=O)[O-])cc2s1)(C(F)(F)F)C(F)(F)F)c1ccccc1Cl`?
Rad51 HR inh: inactive; KCC2 mod: inactive; PKD1 inh: inactive; ROMK retest: inconclusive

Results for O=C(Nc1ccc(S(=O)(=O)N2CCCCC2)cc1)c1ccc(CN2CCOCC2)cc1 ?
Rad51 HR inh: inactive; KCC2 mod: inactive; PKD1 inh: inactive; ROMK retest: 0.059

Results for CCN1C(=O)/C(=C/C=C2/CCCN2C)OC1=S ?
Rad51 HR inh: inactive; KCC2 mod: inactive; PKD1 inh: inactive; ROMK primary: -4.9; ROMK retest: 0.064

Results for COc1cccc(/C=N/NC(=O)c2cc3c(OC)cccc3[nH]2)c1OC ?
Rad51 HR inh: inactive; KCC2 mod: inactive; PKD1 inh: inactive; ROMK retest: inactive

How did COC(=O)C1CCN(C(=O)COC(=O)c2n[nH]c3ccccc23)CC1 do in these assays?
Rad51 HR inh: inactive; KCC2 mod: inactive; PKD1 inh: inactive; ROMK primary: inactive; ROMK retest: inactive

How did Cc1nn(-c2ccccc2)c(Cl)c1/C=C(\C#N)C(=O)NC(C)C do in these assays?
Rad51 HR inh: inactive; KCC2 mod: inactive; PKD1 inh: inactive; ROMK retest: 0.038

Results for CCCCCCOC(=O)C[N+](C)(C)CCOC1CC2CCC1(C)C2(C)C (stereo not given) ?
Rad51 HR inh: inactive; PKD1 inh: inactive; ROMK retest: 0.045

What do the screens show for `Cc1ccc(/C=C2/C(=O)ON=C2c2ccccc2)o1`?
Rad51 HR inh: inactive; KCC2 mod: inactive; ROMK retest: 0.04

Results for CCOC(=O)C1=C(c2ccccc2)NC(N)=NC1c1ccc(OCc2ccc(C(=O)OC)cc2)cc1 (stereo not given) ?
Rad51 HR inh: inactive; KCC2 mod: inactive; ROMK retest: 0.053

What do the screens show for `Cc1ccc(C)c(S(=O)(=O)NC(Cc2c[nH]c3ccccc23)C(=O)O)c1` (stereo not given)?
Rad51 HR inh: inactive; KCC2 mod: inactive; PKD1 inh: inactive; ROMK primary: inactive

What do the screens show for `Cc1sc2ncn3c(C)nnc3c2c1C`?
Rad51 HR inh: inactive; PKD1 inh: inactive; ROMK retest: inactive

What do the screens show for `CC1=NOC(=O)/C1=C\c1ccc(-c2ccccc2Br)o1`?
Rad51 HR inh: inactive; KCC2 mod: inactive; PKD1 inh: inactive; ROMK primary: -8.7; ROMK retest: 0.062

What do the screens show for `Cc1ccc2[nH]cc(C(=O)CCl)c2c1`?
KCC2 mod: inactive; PKD1 inh: inactive; ROMK primary: -4.2; ROMK retest: 0.055

How did O=C(NCC1CCCO1)c1sc2ccccc2c1Cl (stereo not given) do in these assays?
KCC2 mod: inactive; PKD1 inh: inactive

Results for CCOC(=O)N1CCN(C(=O)c2ccc3c(=O)n(Cc4ccc(OC)cc4)c(=S)[nH]c3c2)CC1 ?
Rad51 HR inh: inactive; PKD1 inh: inactive; ROMK primary: inactive
